Tests used:
Histone deacetylase 4 = Histone deacetylase 4 (Homo sapiens, UniProt P56524); experiment: Inhibition of recombinant human N-terminal GST-tagged/C-terminal His-tagged HDAC4 (627 to 1084 residues) expressed in baculovirus expression system using Boc-Lys(TFA)-AMC as substrate preincubated for 5 mins followed by substrate addition and measured after 30 mins by fluorescence assay
Histone deacetylase 5 = Histone deacetylase 5 (Homo sapiens, UniProt Q9UQL6); experiment: Inhibition of recombinant human C-terminal His-tagged HDAC5 (656 to 1122 residues) expressed in baculovirus infected Sf9 insect cells using fluorogenic HDAC 2A substrate preincubated for 5 mins followed by substrate addition and measured after 30 mins by fluorescence assay
Histone deacetylase 9 = Histone deacetylase 9 (Homo sapiens, UniProt Q9UKV0); experiment: Inhibition of recombinant human C-terminal His-tagged HDAC9 (604 to 1066 residues) expressed in baculovirus infected Sf9 cells using fluorogenic HDAC 2A substrate preincubated for 5 mins followed by substrate addition and measured after 30 mins by fluorescence assay
[1] = target: Amyloid-beta precursor protein (Homo sapiens, UniProt P05067); experiment: Inhibition of amyloid beta (1 to 42) (unknown origin) self aggregation after 24 hrs by thioflavin-T fluorescence method
How it was run: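 ThT aggregation assay. Compound at varying concentrations combined with 10 µM Aβ1-42 (1 mM DMSO stock), 10 µM ThT, 1 mM EDTA in 50 mM phosphate buffer (150 mM NaCl, pH 7.4). Incubated 24 h at 37 °C with shaking at 700 rpm; fluorescence ex 440/em 486 nm. 0.1% DMSO wells = 100% aggregation; compound wells without Aβ = background. IC50 from triplicates.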

[2] = target: T1, Protein deacetylase HDAC6 (Homo sapiens, UniProt Q9UBN7); experiment: Inhibition of HDAC6 in […] cells assessed as increase in alpha-tubulin acetylation measured after 24 hrs by Western blot analysis; format: cell-based, Mus musculus
T1 sequence (Q9UBN7 whole entry): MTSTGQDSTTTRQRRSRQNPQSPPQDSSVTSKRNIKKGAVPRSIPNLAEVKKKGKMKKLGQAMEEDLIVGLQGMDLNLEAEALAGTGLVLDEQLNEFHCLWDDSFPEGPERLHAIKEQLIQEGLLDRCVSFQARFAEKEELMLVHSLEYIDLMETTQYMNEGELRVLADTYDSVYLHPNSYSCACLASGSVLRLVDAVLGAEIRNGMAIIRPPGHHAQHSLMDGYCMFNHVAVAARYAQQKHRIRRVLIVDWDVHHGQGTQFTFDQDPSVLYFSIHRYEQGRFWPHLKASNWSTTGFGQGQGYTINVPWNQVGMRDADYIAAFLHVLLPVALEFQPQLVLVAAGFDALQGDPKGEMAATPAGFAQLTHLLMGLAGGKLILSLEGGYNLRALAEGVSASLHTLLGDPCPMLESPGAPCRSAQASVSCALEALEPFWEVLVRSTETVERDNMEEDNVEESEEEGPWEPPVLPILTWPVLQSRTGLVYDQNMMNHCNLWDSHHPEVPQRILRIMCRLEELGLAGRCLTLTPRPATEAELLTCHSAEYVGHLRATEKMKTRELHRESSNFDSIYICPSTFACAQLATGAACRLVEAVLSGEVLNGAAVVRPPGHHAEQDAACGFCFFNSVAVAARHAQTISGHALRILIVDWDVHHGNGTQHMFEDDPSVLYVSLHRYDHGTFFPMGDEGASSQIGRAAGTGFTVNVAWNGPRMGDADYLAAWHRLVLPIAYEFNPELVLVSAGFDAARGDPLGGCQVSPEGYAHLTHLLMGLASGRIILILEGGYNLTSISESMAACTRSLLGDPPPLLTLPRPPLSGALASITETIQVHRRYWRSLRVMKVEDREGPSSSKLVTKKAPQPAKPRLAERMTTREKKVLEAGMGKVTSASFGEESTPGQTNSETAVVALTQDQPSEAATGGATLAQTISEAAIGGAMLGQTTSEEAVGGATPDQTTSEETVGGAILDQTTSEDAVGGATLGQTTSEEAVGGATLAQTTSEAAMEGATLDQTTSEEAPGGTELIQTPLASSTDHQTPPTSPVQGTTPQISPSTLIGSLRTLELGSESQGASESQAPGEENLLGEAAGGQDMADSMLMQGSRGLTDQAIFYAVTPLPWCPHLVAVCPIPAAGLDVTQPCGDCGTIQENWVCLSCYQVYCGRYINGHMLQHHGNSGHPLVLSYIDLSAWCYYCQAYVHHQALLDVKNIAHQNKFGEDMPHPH

[3] = Half life in human liver microsomes at 1 uM preincubated for 3 mins followed by NADPH addition and measured up to 60 mins by LC-MS/MS analysis; format: ADME, Microsome; conditions: time <=63 min
How it was run: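 Mixed-gender human liver microsomes with test article at 1 µM final. Testosterone (5 µM) run separately as control. Mixture without cofactor equilibrated 3 min at 37 °C in a shaking water bath, then started with cofactor. Aliquots taken at 0, 10, 20, 30 and 60 min. CLint = k/P, where k is the elimination rate constant and P is the incubation protein concentration.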

MDR1 [4] = experiment: Apparent permeability of compound in MDCK-MDR1 cells at 5 uM measured after 2 hrs by LC-MS/MS analysis; format: ADME, cell-based, Canis lupus familiaris; conditions: dog
How it was run: (§1)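 MDR1-MDCK monolayers grown to confluence on collagen-coated microporous membranes. Test article dosed at 5 µM apical (A-to-B) or basolateral (B-to-A) in HBSS with 10 mM HEPES, 15 mM glucose, pH 7.4; receiver buffer has 1% BSA. 37 °C, 5% CO2; donor and receiver sampled at 120 min, quantified by LC-MS/MS (ESI). Duplicate determinations; lucifer yellow flux checks monolayer integrity. Efflux ratio = Papp(B-A)/Papp(A-B).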

Hippocampal neurone = experiment: Induction of neurite outgrowth in Sprague-Dawley rat primary hippocampal neurons assessed as increase in length of axonal neurite incubated for 3 days by DAPI staining based immunofluorescence microscopic analysis; format: functional; conditions: time 3.0 day
How it was run: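 Primary hippocampal neurons from embryonic Sprague-Dawley rats, plated on poly-D-lysine and kept in B27-neurobasal medium. Treated with DMSO or compound from DIV3 for three days, fixed at DIV6 in 4% paraformaldehyde. Axons stained with anti-tau, dendrites with anti-MAP2, nuclei with DAPI; fluorescence microscopy. At least 20 neurons traced for number and length of primary, secondary and tertiary neurites.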

MDR1 [5] = experiment: Efflux ratio of apparent permeability across basolateral to apical side over apical to basolateral side in MDCK-MDR1 cells at 5 uM measured after 2 hrs by LC-MS/MS analysis; format: ADME, cell-based, Canis lupus familiaris; conditions: dog; how it was run: as §1

Histone deacetylase 4, sequence (P56524 whole entry, the tested form may be a part): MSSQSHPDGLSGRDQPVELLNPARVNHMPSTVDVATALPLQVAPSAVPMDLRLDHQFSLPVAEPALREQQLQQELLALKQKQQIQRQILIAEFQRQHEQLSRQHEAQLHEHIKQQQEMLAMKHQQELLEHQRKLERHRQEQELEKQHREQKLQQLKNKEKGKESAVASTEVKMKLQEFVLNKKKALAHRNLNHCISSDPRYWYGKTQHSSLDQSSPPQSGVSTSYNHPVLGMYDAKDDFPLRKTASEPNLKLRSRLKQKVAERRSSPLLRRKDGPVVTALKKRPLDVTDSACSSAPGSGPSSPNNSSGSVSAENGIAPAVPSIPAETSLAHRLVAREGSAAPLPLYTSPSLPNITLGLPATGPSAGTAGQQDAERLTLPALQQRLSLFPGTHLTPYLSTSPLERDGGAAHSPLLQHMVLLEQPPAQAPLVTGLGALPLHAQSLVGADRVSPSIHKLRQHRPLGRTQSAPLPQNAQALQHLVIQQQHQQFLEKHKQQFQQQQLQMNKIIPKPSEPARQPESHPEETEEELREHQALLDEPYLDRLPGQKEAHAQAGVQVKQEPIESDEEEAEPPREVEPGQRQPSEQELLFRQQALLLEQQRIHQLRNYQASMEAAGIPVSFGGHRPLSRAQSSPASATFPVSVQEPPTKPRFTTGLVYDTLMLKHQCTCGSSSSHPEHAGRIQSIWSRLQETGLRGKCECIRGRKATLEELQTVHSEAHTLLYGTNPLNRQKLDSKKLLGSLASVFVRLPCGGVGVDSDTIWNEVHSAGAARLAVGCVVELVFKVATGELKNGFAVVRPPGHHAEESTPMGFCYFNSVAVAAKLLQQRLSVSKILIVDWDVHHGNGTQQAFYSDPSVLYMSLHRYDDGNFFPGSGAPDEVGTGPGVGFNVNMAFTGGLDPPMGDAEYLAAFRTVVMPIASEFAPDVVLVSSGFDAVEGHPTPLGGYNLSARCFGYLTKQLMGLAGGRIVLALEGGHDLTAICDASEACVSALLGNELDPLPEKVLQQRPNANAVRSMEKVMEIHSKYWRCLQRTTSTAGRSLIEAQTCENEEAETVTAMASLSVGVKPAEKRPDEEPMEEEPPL
Amyloid-beta precursor protein, sequence (P05067 whole entry): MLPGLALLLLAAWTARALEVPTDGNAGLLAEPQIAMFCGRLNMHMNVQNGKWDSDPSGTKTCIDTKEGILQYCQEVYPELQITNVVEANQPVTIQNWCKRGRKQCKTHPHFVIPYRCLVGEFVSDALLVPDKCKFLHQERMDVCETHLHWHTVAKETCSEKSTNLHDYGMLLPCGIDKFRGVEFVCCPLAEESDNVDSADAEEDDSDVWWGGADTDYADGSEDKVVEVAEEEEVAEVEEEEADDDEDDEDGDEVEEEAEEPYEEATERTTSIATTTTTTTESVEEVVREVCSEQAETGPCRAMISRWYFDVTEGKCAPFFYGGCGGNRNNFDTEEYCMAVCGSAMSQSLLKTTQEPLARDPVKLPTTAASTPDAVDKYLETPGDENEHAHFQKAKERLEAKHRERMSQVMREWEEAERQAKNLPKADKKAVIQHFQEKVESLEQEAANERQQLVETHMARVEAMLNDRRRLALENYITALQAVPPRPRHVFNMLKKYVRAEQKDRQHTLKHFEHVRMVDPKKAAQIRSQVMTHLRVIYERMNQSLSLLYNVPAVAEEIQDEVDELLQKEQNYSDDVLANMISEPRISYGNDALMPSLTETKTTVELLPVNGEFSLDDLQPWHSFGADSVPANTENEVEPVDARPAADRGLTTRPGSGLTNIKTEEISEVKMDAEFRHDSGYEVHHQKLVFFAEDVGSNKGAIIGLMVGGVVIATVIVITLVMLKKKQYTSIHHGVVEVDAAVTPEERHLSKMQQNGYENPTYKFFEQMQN
Histone deacetylase 9, sequence (Q9UKV0 whole entry, the tested form may be a part): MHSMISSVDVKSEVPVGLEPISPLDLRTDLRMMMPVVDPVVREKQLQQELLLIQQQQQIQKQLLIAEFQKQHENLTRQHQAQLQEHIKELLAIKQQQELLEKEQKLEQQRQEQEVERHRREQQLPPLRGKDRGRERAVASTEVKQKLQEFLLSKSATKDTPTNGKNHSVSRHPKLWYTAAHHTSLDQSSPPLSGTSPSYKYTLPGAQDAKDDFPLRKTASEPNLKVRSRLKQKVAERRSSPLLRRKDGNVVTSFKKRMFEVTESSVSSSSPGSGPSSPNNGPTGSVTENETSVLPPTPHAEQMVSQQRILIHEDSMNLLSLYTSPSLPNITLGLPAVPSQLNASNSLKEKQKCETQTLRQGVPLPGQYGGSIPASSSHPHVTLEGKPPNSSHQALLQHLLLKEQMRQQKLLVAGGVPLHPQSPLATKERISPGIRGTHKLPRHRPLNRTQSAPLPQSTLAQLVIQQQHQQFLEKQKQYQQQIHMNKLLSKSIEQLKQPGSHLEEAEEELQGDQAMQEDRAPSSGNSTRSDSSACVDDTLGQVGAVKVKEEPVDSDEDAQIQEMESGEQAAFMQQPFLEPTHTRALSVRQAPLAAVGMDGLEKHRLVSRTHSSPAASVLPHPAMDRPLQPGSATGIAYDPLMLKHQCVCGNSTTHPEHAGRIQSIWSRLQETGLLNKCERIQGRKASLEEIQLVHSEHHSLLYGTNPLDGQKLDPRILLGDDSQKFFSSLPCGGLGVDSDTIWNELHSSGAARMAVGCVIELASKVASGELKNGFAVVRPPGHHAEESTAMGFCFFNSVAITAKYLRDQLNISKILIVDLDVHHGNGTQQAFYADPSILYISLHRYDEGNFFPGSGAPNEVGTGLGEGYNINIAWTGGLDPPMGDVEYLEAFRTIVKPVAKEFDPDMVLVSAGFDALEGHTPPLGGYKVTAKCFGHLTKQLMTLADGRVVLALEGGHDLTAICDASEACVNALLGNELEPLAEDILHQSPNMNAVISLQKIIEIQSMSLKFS
Histone deacetylase 5, sequence (Q9UQL6 whole entry, the tested form may be a part): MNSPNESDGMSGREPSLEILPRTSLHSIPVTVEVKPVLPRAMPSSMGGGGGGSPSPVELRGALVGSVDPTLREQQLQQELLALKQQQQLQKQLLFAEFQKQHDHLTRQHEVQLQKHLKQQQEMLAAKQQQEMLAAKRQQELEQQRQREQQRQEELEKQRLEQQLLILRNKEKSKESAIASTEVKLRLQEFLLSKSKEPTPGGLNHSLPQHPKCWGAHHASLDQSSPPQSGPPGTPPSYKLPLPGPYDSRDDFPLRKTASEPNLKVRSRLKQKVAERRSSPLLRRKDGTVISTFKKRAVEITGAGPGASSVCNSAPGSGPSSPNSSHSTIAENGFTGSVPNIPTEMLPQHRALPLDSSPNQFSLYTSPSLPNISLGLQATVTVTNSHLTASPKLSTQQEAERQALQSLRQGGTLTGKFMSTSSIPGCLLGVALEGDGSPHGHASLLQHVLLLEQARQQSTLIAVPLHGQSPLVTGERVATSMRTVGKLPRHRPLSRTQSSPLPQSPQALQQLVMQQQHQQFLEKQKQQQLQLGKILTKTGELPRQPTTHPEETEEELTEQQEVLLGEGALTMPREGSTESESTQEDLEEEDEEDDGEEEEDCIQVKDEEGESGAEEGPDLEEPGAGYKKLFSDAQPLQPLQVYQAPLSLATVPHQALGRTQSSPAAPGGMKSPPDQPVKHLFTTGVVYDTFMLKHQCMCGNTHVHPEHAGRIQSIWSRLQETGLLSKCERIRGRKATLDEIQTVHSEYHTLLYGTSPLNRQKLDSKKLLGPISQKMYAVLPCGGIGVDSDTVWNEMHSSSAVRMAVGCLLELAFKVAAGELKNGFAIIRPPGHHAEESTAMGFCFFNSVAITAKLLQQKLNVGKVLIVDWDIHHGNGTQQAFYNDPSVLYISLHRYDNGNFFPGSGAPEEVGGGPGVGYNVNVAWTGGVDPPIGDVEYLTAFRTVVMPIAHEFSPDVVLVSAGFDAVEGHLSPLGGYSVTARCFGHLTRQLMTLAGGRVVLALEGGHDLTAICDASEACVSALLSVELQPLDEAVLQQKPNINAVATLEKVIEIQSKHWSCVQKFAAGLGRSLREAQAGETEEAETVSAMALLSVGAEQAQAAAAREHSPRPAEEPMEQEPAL

For O=C(NO)c1ccc(Nc2c3ccccc3nc3ccccc23)cc1, the IC50 (Histone deacetylase 4) was 2.24 µM, the IC50 (Histone deacetylase 5) was 0.85 µM and the IC50 (Histone deacetylase 9) was 0.57 µM. For the same compound, the IC50 [1] was 3 µM, the EC50 [2] was 8 µM and the half-life at 1 µM [3] was 33.9 min. For the same compound, the Papp at 2 h, 5 µM (MDR1 [4]) was 2.72 ×10⁻⁶ cm/s.
Compound O=C(NO)c1ccc(Nc2c3ccccc3nc3ccc(Br)cc23)cc1 has an IC50 (Histone deacetylase 4) of 7.85 µM, an IC50 (Histone deacetylase 5) of 7.19 µM and an IC50 (Histone deacetylase 9) of 5.51 µM. The IC50 [1] was 1.1 µM, the EC50 [2] was 8 µM and the Activity (Hippocampal neurone) was “Dose-dependent effect”. For the same compound, the half-life at 1 µM [3] was 37.9 min, the Papp at 2 h, 5 µM (MDR1 [4]) was 4.57 ×10⁻⁶ cm/s and the efflux ratio at 2 h, 5 µM (MDR1 [5]) was 7.42.

Source: ChEMBL document CHEMBL4680220, “Synthesis and biological evaluation of acridine-based histone deacetylase inhibitors as multitarget agents against Alzheimer's disease” (Eur J Med Chem, 2020)
